Screening data (PubChem BioAssay)
Compounds with a hit are over-represented: about 1.9% of the library has one in this group of screens.
NCF1 inh – blocks human p47phox regulatory protein of NADPH oxidases. P14598. p47phox/p22phox peptide binding, fluorescence polarization, 2 h. inhibition, % at 24.7 µM. hit rate 0.53% among 220,000;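 active = inhibition above about 30%, limit read from the data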;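 also: 0% = p47phox with labelled peptide and 100% = labelled peptide alone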
Target sequence (P14598 whole entry, looked up): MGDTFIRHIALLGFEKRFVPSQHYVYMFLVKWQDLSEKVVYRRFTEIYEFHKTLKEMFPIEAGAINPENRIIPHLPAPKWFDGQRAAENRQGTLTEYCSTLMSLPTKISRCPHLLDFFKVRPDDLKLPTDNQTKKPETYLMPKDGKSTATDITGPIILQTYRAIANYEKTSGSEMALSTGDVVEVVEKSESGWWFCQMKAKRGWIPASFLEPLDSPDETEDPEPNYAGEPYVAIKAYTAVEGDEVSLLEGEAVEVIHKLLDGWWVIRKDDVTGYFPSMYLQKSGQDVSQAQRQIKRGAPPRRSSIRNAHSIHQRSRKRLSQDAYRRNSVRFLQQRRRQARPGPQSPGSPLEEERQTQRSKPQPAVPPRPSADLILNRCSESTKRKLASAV
p-CIP stab down – lowers stability of the mouse p/CIP coactivator protein | decrease of EGFP signal, % at 10 µM | F442A p/CIP-EGFP cells, EGFP fluorescence, 16 h | hit rate 0.01% among 290,000 | AID 1984;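 active = EGFP signal decrease of at least 30% at 10 µM or well 3 SD below plate mean, unless failing retest; inactive = the rest, including hits failing retest or dose response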
Dynein transport – dynein cargo transport inhibition. 3617.4 mouse cells, GR-EGFP nuclear translocation imaging; test concentration mostly 20 µM; stimulated with dexamethasone, 1 µM; hits give low values. z-score, hits read low. hit rate 0.47% among 220,000;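 active = plate z-score of nuclear minus cytoplasmic receptor signal below a set negative limit, without overly bright fluorescence or cell loss, cut at about -3.5 in these data, passing the limit was not always enough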;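 also: z-score of nuclear minus cytoplasmic ring GR-EGFP intensity difference per well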
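Buffer or medium: tet-free, stripped-serum medium; reagent: dexamethasone at 1.0 µM final, 30 min; incubation: 48 h induction, 1 h compound, 30 min dex at 37 °C; measured by: formaldehyde fixation, Hoechst nuclear stain, 10x automated fluorescence imaging; read-out: nuclear-to-cytoplasmic GR-EGFP distribution per well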
RAM inhibit – blocks the yeast RAM network | inhibition, % at 50 µM | AID 868 | hit rate 1.8% among 190,000 | S. cerevisiae dse1pr::URA3 reporter, 5-FOA growth OD615, 2 d; analog-sensitive cbk1-as2 kinase mutant strain;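 active = inhibition above a set limit, 3 SD over mean compound inhibition, cut at about 8.4% in these data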;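 also: 0% = DMSO-only wells with no growth and 100% = 10 µM 1-NA-PP1 full growth; inhibition rescues growth on 5-FOA so higher OD means more RAM inhibition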
RAM efflux-def – RAM network inhibitors in efflux-deficient yeast; max inhibition, %; shares compounds with RAM inhibit; 1,200 tested, under 10 active; AID 1305; S. cerevisiae efflux-deficient reporter strain, 5-FOA growth OD615, 2 days; call rule not given here;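 also: plate controls were vehicle for no effect and reference inhibitor for full effect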
The depositor's hits bear a star; · = no result given.

SMILES	NCF1 inh	p-CIP stab down	Dynein transport	RAM inhibit	RAM efflux-def
CC(=O)Nc1ccc(-c2cc(-c3ccc(NC(C)=O)cc3)nc(-c3ccc(NC(C)=O)cc3)n2)cc1	-25	-2	-0.14	12*	5
N#CC(C#N)=C(Nc1ccc(F)cc1)SCc1cccc(Br)c1	-3	-10	0.11	14*	3
CC(=O)Nc1ccc(-c2cc(-c3ccccc3)nc(-c3ccccc3)n2)cc1	-6	-12	-1.1	5	·
Cc1ccc(C(=O)Nc2cc(Cl)ccc2N2CCCCC2)s1	-7	-5	0.53	14*	2
O=[N+]([O-])c1ccc(-c2nnc(-c3ccccc3)c(NCCCO)n2)cc1	-9	2	-0.5	13*	2
Fc1ccc(CSc2nnc(-c3ccccn3)o2)cc1	·	-1	·	·	·
O=C(NCCc1ccccc1)c1c(O)c2cccc3c2n(c1=O)CC3	0	-6	-0.0047	22*	2
O=S(=O)(NCCSCc1ccc(Cl)cc1Cl)c1ccc2c(c1)OCCO2	-13	-3	0.28	12*	3
COc1ccnc(N2CCN(c3ccc(Cl)cc3)CC2)c1C#N	-14	-7	1.4	14*	4
CCCOC(=O)c1ccc(NC(=O)c2c(Cl)ccc(Cl)c2OC)cc1	1	0	0.075	12*	2
O=C1C(=O)N(Cc2ccncc2)C(c2ccccc2F)/C1=C(\O)c1ccc2c(c1)OCCO2 (stereo not drawn)	·	10	·	·	·
CCCCOc1ccc(C(=O)N/C(=C\c2ccc(OC)cc2)C(=O)OCc2ccco2)cc1	-13	-4	-1.2	12*	7
Cc1ccc(C(=O)OCC(=O)Nc2cc(S(=O)(=O)N3CCOCC3)ccc2C)cc1	-1	-4	-0.23	12*	2
CCOC(=O)/C(=N\Nc1ccccc1)S(=O)(=O)c1ccccc1	-6	3	-0.65	0	·
CCCOc1ccc(N2C(=O)CC(N(CCc3ccccc3)C(=O)c3ccccc3)C2=O)cc1 (stereo not drawn)	3	-9	0.048	12*	1
CCCOc1cccc(C(=O)NC(=S)Nc2cccc(C(F)(F)F)c2)c1	-7	-2	-0.65	12*	3
Cc1ccc(S(=O)(=O)N(CCCO)CC(O)CON=C2c3ccccc3-c3ccccc32)cc1 (stereo not drawn)	-39	-15	-0.96	13*	3
CCN(CC)c1ccc(/C=C(\C#N)C(N)=O)cc1	-3	-2	-0.49	1	·
CCCSc1nc(NCc2ccco2)c2c3c(sc2n1)COC(C)(C)C3	-43	1	-0.79	13*	7
COc1ccc(C2=NN(C(C#N)c3ccc(OC)cc3)C(c3ccccc3)C2)cc1 (stereo not drawn)	-1	-1	0.028	14*	2
CCOC(=O)C(NC(=O)NCc1cccc(C(F)(F)F)c1)(OCC)C(F)(F)F (stereo not drawn)	-8	6	2.9	1	·
COCCN(C(=O)Cc1ccc(OC)c(OC)c1)c1nc(-c2cc(OC)ccc2OC)cs1	·	-14	·	·	·
CCC(=O)NC(=S)Nc1ccc(NC(=S)NC(=O)c2ccccc2)cc1	-25	-4	-0.79	13*	4
Cc1cccn2c(=O)c(C=Nc3ccc(Cl)cc3)c(NCCO)nc12	-9	3	-0.56	2	·
CC(C)CNC(=O)c1ccccc1NC(=O)c1ccc(CSc2ccccc2)cc1	-15	6	0.58	18*	7
SMILES	NCF1 inh	p-CIP stab down	Dynein transport	RAM inhibit	RAM efflux-def
CCOC(=O)c1c(NC(=O)c2ccccc2Cl)sc2c1CCc1ccccc1-2	-7	5	-0.22	7	·
COC(=O)C1=C(C)N(Cc2ccc(OC)cc2)C(=O)C1	4	-7	·	0	·
CCOc1ccc(N(CC(=O)NCCc2ccc(C)cc2)S(=O)(=O)c2c(C)noc2C)cc1	·	-5	·	·	·
CC(=O)n1nc(-c2ccc(Cl)cc2)nc1NCc1ccco1	-2	-5	0.012	2	·
COc1ccc(C(=O)N/C(=C\c2ccco2)C(=O)OCc2ccco2)cc1	-19	6	0.15	·	·
COc1cccc(-c2csc3nnc(SCC(=O)NCc4cccs4)n23)c1	-4	13	-0.47	17*	2
CCCCN(CCCC)S(=O)(=O)c1ccc(NS(=O)(=O)c2ccc(NC(C)=O)cc2)cc1	-53	-21	0.66	17*	2
O=C(NCc1ccc(OC(F)(F)F)cc1)C1CC(c2ccccc2C(F)(F)F)=NO1 (stereo not drawn)	-16	8	-0.67	·	·
CNC(=S)N1N=C(c2ccc(C)cc2)CC1c1ccc(Br)cc1 (stereo not drawn)	-14	8	1.2	21*	2
O=S(=O)(NCC1CCCN(Cc2ccccc2O)C1)c1cccc2cccnc12 (stereo not drawn)	·	1	·	·	·
